Experimental data collected from several papers.
Each line is one published result; the experiments were not run side by side. In brackets after ≈: the same amount, converted by molar mass.

| Compound | organism | test | test system | setting | quantity | result |
| --- | --- | --- | --- | --- | --- | --- |
| CN(C)CC(=O)O | Cryptosporidium parvum | parasite growth, imaging | HCT-8 | 1 mM, 24 h, intracellular | activity vs control | 105% |
| O=C(O)CN1C(=O)/C(=C/c2ccc(-c3ccc(N(c4ccccc4)c4ccccc4)cc3)c3ccccc23)NC1=S | Streptococcus pneumoniae | microbial killing, broth dilution | ATCC49619 |  | MBC | > 1000 µg/mL |
| Cc1c(CN(C)C(=O)/C=C/c2cnc3c(c2)CC(CCN)C(=O)N3)oc2ccccc12.Cl (stereo not drawn) | Klebsiella pneumoniae | microbial growth, broth dilution | BAA2342 |  | MIC | 16 µg/mL |
| O=C1NC(=S)N/C1=C\c1ccc(-c2ccc(N(c3ccccc3)c3ccccc3)cc2)cc1 | Streptococcus pneumoniae | microbial killing, broth dilution | ATCC49619 |  | MBC | > 1000 µg/mL |
| NCCCCNCCCN | Cryptosporidium parvum | parasite growth, imaging | HCT-8 | 1 mM, 24 h, intracellular | activity vs control | 100% |
| Cc1c(NN=C2SC(CC#N)=NC2=O)c(=O)n(-c2ccccc2)n1C | Klebsiella pneumoniae | microbial growth, well diffusion |  | 100000 µg/mL | inhibition zone | 15 mm |
| Cc1ccc(C(C)C)cc1OS(=O)(=O)c1ccc([N+](=O)[O-])cc1 | Klebsiella pneumoniae | microbial growth, broth dilution | ATCC700603 |  | IC50 | 463 µg/mL (≈ 1380 µM) |
| O=C1NC(=S)N/C1=C\c1ccc(-c2ccc(N(c3ccccc3)c3ccccc3)cc2)c2ccccc12 | Streptococcus pneumoniae | microbial killing, broth dilution | ATCC49619 |  | MBC | > 1000 µg/mL |
| O=C(O)c1cccnc1 | Cryptosporidium parvum | parasite growth, imaging | HCT-8 | 1 mM, 24 h, intracellular | activity vs control | 90.3% |
| CC(C)(NC(=O)c1cc2c(Cl)cc(Cl)cc2[nH]1)c1cn(Cc2ccccc2Cl)nn1 | Cryptosporidium parvum | parasite growth, imaging | HCT-8 | 11 µM, 72 h, intracellular | inhibition | > 60% |
| O=C1NC(=S)S/C1=C\c1c2ccccc2c(-c2ccc(N(c3ccccc3)c3ccccc3)cc2)c2ccccc12 | Streptococcus pneumoniae | microbial killing, broth dilution | ATCC49619 |  | MBC | > 1000 µg/mL |
| Nc1ncnc2c1ncn2[C@H]1C[C@H](O)[C@@H](COP(=O)(O)O)O1 | Cryptosporidium parvum | parasite growth, imaging | HCT-8 | 1 mM, 24 h, intracellular | activity vs control | 96.7% |
| CCOC(=O)c1c(N)csc1-c1cn(-c2ccccc2)nc1-c1ccc(C)cc1 | Klebsiella pneumoniae | microbial killing, broth dilution |  |  | MBC | 0.25 µg/mL (≈ 0.62 µM) |
| c1ccc(-n2cc(COc3cccc4cccnc34)nn2)cc1 | Klebsiella pneumoniae | microbial growth, broth dilution | ATCC700603 |  | IC50 | 401 µg/mL (≈ 1330 µM) |
| N#CC(=Cc1cn(-c2ccccc2)nc1-c1ccccc1)C1=NC(=O)CS1 | Klebsiella pneumoniae | microbial growth, well diffusion |  | 100000 µg/mL | inhibition zone | 27 mm |
| Cc1ncc(CO)c(C(=O)O)c1O | Cryptosporidium parvum | parasite growth, imaging | HCT-8 | 1 mM, 24 h, intracellular | activity vs control | 105% |
| CC(C)(NC(=O)c1cc2c(Cl)cc(Cl)cc2[nH]1)c1cn(Cc2cccc(Cl)c2)nn1 | Cryptosporidium parvum | parasite growth, imaging | HCT-8 | 11 µM, 72 h, intracellular | inhibition | > 60% |
| CCOC(=O)C=c1[nH]c(=O)c(=Cc2cn(-c3ccccc3)nc2-c2ccc(C)cc2)s1 | Klebsiella pneumoniae | microbial growth, well diffusion |  | 100000 µg/mL | inhibition zone | 13 mm |

| Compound | organism | test | test system | setting | quantity | result |
| --- | --- | --- | --- | --- | --- | --- |
| O=C(O)CN1C(=O)/C(=C/c2ccc(-c3ccc(N(c4ccccc4)c4ccccc4)cc3)c3ccccc23)SC1=S | Streptococcus pneumoniae | microbial killing, broth dilution | ATCC49619 |  | MBC | > 1000 µg/mL |
| Cc1ccc(C(C)C)cc1OS(=O)(=O)c1ccccc1 | Klebsiella pneumoniae | microbial growth, broth dilution | ATCC700603 |  | IC50 | 117 µg/mL |
| Cc1c(NN=C2SC(C(C#N)=Cc3ccccc3)=NC2=O)c(=O)n(-c2ccccc2)n1C | Klebsiella pneumoniae | microbial growth, well diffusion |  | 100000 µg/mL | inhibition zone | 14 mm |
| Cc1cccc2[nH]ccc12 | Cryptosporidium parvum | parasite growth | HCT-8 | 24 h, intracellular | EC90 | 552 µM |
| Cc1ccc(C(C)C)cc1OCc1cn(-c2ccc([N+](=O)[O-])cc2)nn1 | Klebsiella pneumoniae | microbial growth, broth dilution | ATCC700603 |  | IC50 | 122 µg/mL (≈ 346 µM) |
| O=c1[nH]cnc2nc[nH]c12 | Cryptosporidium parvum | parasite growth, imaging | HCT-8 | 1 mM, 24 h, intracellular | activity vs control | 106% |
| Cc1c(NC(=O)CC2=NC(=O)CS2)c(=O)n(-c2ccccc2)n1C | Klebsiella pneumoniae | microbial killing, broth dilution |  |  | MBC | 0.5 µg/mL (≈ 1.45 µM) |
| O=C(O)CN1C(=O)/C(=C/c2c3ccccc3c(-c3ccc(N(c4ccccc4)c4ccccc4)cc3)c3ccccc23)SC1=S | Streptococcus pneumoniae | microbial growth, broth dilution | ATCC49619 |  | MIC | > 1000 µg/mL |
| N#CC(=Cc1ccc(Cl)cc1)C1=NC(=O)C(=Cc2cn(-c3ccccc3)nc2-c2ccccc2)S1 | Klebsiella pneumoniae | microbial growth, well diffusion |  | 100000 µg/mL | inhibition zone | 21 mm |
| O=C1NC(=S)N/C1=C\c1c2ccccc2c(-c2ccc(N(c3ccccc3)c3ccccc3)cc2)c2ccccc12 | Streptococcus pneumoniae | microbial killing, broth dilution | ATCC49619 |  | MBC | > 1000 µg/mL |
| Cc1ccc(C(C)C)cc1OCc1cn(-c2ccc(C(=O)O)cc2)nn1 | Klebsiella pneumoniae | microbial growth, broth dilution | ATCC700603 |  | IC50 | 261 µg/mL (≈ 743 µM) |
| N#CC(=Cc1ccccc1O)C1=NC(=O)C(=Cc2cn(-c3ccccc3)nc2-c2ccccc2)S1 | Klebsiella pneumoniae | microbial growth, well diffusion |  | 100000 µg/mL | inhibition zone | 26 mm |
| NS(=O)(=O)c1ccc(-n2cc(COc3cccc4cccnc34)nn2)cc1 | Klebsiella pneumoniae | microbial growth, broth dilution | ATCC700603 |  | IC50 | 866 µg/mL (≈ 2270 µM) |
| CC(C)(NC(=O)c1cc2c(Cl)cc(Cl)cc2[nH]1)c1cn(Cc2ccccc2)nn1 | Cryptosporidium parvum | parasite growth, imaging | HCT-8 | 11 µM, 72 h, intracellular | inhibition | > 60% |
| Cc1ccc(-n2cc(COC3=CC(=O)c4ccccc4C3=O)nn2)cc1 | Klebsiella pneumoniae | microbial growth, broth dilution | ATCC700603 |  | IC50 | 220 µg/mL (≈ 638 µM) |
| Oc1ccc2cc[nH]c2c1 | Cryptosporidium parvum | parasite growth | HCT-8 | 24 h, intracellular | EC50 | 722 µM |
| O=S(=O)(Oc1cccc2cccnc12)c1cccs1 | Klebsiella pneumoniae | microbial growth, broth dilution | ATCC700603 |  | IC50 | 443 µg/mL (≈ 1520 µM) |
| O=C(O)CN1C(=O)/C(=C/c2ccc(-c3ccc(N(c4ccccc4)c4ccccc4)cc3)cc2)NC1=S | Streptococcus pneumoniae | microbial growth, broth dilution | ATCC49619 |  | MIC | 62.5 µg/mL (≈ 124 µM) |
